In ChEMBL document CHEMBL4765368, “Structure guided design and synthesis of furyl thiazolidinedione derivatives as inhibitors of GLUT 1 and GLUT 4, and evaluation of their anti-leukemic potential” (Eur J Med Chem, 2020):

Key:
[1] = organism: Homo sapiens; experiment: Selectivity ratio of IC50 for inhibition of transport activity of human GLUT4 expressed in hexose transporter deficient W4000fgy1 erg4 yeast cells to IC50 for inhibition of transport activity of human GLUT1 expressed in hexose transporter deficient VW4000fgy1 yeast cells; assay type: cell-based
How it was run: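 GLUT1 (VW4000fgy1) or GLUT4 (VW4000fgy1erg4) hxt0 yeast were grown on maltose and then glucose and resuspended in PBS pH 7.4 at OD600 ~10. Compound was used at 0.1–100 μM, final 1% DMSO. Uptake of 5 mM 14C-glucose over 10 min was stopped with ice-cold quench buffer, filtered and counted by scintillation. IC50 was taken from dose-response curves of three independent measurements.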

[2] = system: CCRF-CEM; experiment: Cell cycle arrest in human CCRF-CEM cells assessed as decrease in accumulation at G2/M phase measured after 72 hrs by NIM-DAPI staining based flow cytometry; assay type: functional
How it was run: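 An asynchronous CEM culture was seeded at 100,000 cells/well in 1 mL complete RPMI and exposed to 10, 25 or 50 μM for 72 h. Controls were untreated cells, DMSO and hydrogen peroxide. Cells were pelleted at 262 g, resuspended, and stained with NIM-DAPI, which permeabilizes and stains DNA in one step. About 100,000 events per sample were read by flow cytometry. Triplicates.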

[3] = Toxicity in SCID mouse assessed as distress at 1000 mg/kg, ip administered as single dose; assay type: organism-based; details: in vivo

SMILES	Ratio IC50 [1]	Activity [2]	Activity [3]
O=C(CN1C(=O)S/C(=C/c2ccco2)C1=O)Nc1ccc(Cl)c(Cl)c1	10	–	–
O=C(CN1C(=O)S/C(=C/c2ccco2)C1=O)Nc1nc2ccccc2s1	–	Dose-dependent effect	Toxic
